Data reported in ChEMBL document CHEMBL1155485, “Pyrimidine ribonucleotides with enhanced selectivity as P2Y(6) receptor agonists: novel 4-alkyloxyimino, (S)-methanocarba, and 5'-triphosphate gamma-ester modifications” (J Med Chem, 2010).

System: not listed separately
Assay: Stability assessed as half life by HPLC in presence of human 1321N1 cell membranes
Format: ADME, cell-based
Details: not given
Outline: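 Nucleotide (10 μL of 2 mg/mL aqueous stock) mixed with 90 μL of astrocytoma cell membrane suspension in Dulbecco's PBS pH 7.4 (final protein 14.9 μg/mL), incubated at 37°C. At intervals, aliquots were diluted tenfold in water or 5 mM TBAP and analysed by reverse-phase HPLC (TBAP–acetonitrile gradient). Half-life was taken from peak area.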

SMILES | t1/2 [h]
CCN(CC)CC.O=c1ccn([C@@H]2O[C@H](COP(=O)(O)OP(=O)(O)OP(=O)(O)O[C@H]3O[C@H](CO)[C@@H](O)[C@H](O)[C@H]3O)[C@@H](O)[C@H]2O)c(=O)[nH]1 | 29
CCN(CC)CC.CO/N=c1/ccn([C@@H]2O[C@H](COP(=O)(O)OP(=O)(O)OP(=O)(O)OC[C@H]3O[C@@H](n4ccc(=O)[nH]c4=O)[C@H](O)[C@@H]3O)[C@@H](O)[C@H]2O)c(=O)[nH]1 | 23
CCN(CC)CC.O=c1ccn([C@@H]2O[C@H](COP(=O)(O)CP(=O)(O)OP(=O)(O)OC[C@H]3O[C@@H](n4ccc(=O)[nH]c4=O)[C@H](O)[C@@H]3O)[C@@H](O)[C@H]2O)c(=O)[nH]1 | 62
CCN(CC)CC.CO/N=c1/ccn([C@@H]2O[C@H](COP(=O)(O)OP(=O)(O)O)[C@@H](O)[C@H]2O)c(=O)[nH]1 | 55

Target: P2Y purinoceptor 2 (Homo sapiens, UniProt P41231)
Sequence (P41231 whole entry): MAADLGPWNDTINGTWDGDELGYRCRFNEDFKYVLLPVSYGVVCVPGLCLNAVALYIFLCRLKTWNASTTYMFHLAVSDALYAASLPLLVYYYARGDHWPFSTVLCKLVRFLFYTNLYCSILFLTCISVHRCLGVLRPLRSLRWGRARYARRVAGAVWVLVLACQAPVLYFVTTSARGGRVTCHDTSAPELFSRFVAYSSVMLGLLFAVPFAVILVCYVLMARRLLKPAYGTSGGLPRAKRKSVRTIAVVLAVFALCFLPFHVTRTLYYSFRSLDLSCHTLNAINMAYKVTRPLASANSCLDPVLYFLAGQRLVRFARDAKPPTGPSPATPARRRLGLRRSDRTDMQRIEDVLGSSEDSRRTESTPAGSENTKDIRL
Assay: Agonist activity at human recombinant P2Y2 receptor expressed in human 1321N1 cells assessed as [3H]inositol phosphate production by scintillation proximity assay
Format: functional, cell-based
Details: not given
Outline: (§1)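 Stably transfected 1321N1 astrocytoma cells (human P2Y2, P2Y4 or P2Y6 receptor) seeded at 20,000 cells/well two days before assay; labelled 16 h with myo-[3H]inositol (1.0 μCi) in serum-free inositol-free DMEM. Agonist added in HEPES pH 7.3/HBSS with LiCl (50 mM, fivefold stock), 30 min at 37°C; stopped with ice-cold 50 mM formic acid. [3H]inositol phosphates read by SPA.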

SMILES | EC50 [nM]
CO/N=c1\ccn([C@@H]2O[C@H](COP(=O)(O)OP(=O)(O)OP(=O)(O)O)[C@@H](O)[C@H]2O)c(=O)[nH]1 | 50
O=c1ccn([C@@]23C[C@H]2[C@H](COP(=O)(O)OP(=O)(O)OP(=O)(O)O)[C@@H](O)[C@H]3O)c(=O)[nH]1 | 80
CCN(CC)CC.CO/N=c1/ccn([C@@H]2O[C@H](COP(=O)(O)OP(=O)(O)OP(=O)(O)OC[C@H]3O[C@@H](n4ccc(=O)[nH]c4=O)[C@H](O)[C@@H]3O)[C@@H](O)[C@H]2O)c(=O)[nH]1 | 170
CCN(CC)CC.O=c1ccn([C@@H]2O[C@H](COP(=O)(O)CP(=O)(O)OP(=O)(O)OC[C@H]3O[C@@H](n4ccc(=O)[nH]c4=O)[C@H](O)[C@@H]3O)[C@@H](O)[C@H]2O)c(=O)[nH]1 | > 10000
CCN(CC)CC.CO/N=c1/ccn([C@@H]2O[C@H](COP(=O)(O)OP(=O)(O)O)[C@@H](O)[C@H]2O)c(=O)[nH]1 | 3600

Target: P2Y purinoceptor 4 (Homo sapiens, UniProt P51582)
Sequence (P51582 whole entry): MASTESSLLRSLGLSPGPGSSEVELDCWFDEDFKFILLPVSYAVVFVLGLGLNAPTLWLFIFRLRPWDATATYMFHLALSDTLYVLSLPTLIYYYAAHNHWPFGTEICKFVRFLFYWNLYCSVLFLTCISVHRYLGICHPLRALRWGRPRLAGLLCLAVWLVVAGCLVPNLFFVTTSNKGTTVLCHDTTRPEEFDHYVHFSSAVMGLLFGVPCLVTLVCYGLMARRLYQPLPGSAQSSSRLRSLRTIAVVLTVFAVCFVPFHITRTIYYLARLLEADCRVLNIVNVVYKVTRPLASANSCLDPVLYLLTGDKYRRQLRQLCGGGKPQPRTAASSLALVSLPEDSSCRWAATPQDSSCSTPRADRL
Assay: Agonist activity at human recombinant P2Y4 receptor expressed in human 1321N1 cells assessed as [3H]inositol phosphate production by scintillation proximity assay
Format: functional, cell-based
Details: not given
Outline: as §1

SMILES | EC50 [nM]
CO/N=c1\ccn([C@@H]2O[C@H](COP(=O)(O)OP(=O)(O)OP(=O)(O)O)[C@@H](O)[C@H]2O)c(=O)[nH]1 | 50
O=c1ccn([C@@]23C[C@H]2[C@H](COP(=O)(O)OP(=O)(O)OP(=O)(O)O)[C@@H](O)[C@H]3O)c(=O)[nH]1 | 300
CCN(CC)CC.CO/N=c1/ccn([C@@H]2O[C@H](COP(=O)(O)OP(=O)(O)OP(=O)(O)OC[C@H]3O[C@@H](n4ccc(=O)[nH]c4=O)[C@H](O)[C@@H]3O)[C@@H](O)[C@H]2O)c(=O)[nH]1 | 790
CCN(CC)CC.CO/N=c1/ccn([C@@H]2O[C@H](COP(=O)(O)OP(=O)(O)O)[C@@H](O)[C@H]2O)c(=O)[nH]1 | 6450

Organism: Homo sapiens
Assay: Selectivity ratio of EC50 for human P2Y2 receptor to EC50 for human P2Y6 receptor
Details: not given

SMILES | Ratio EC50
CCN(CC)CC.CO/N=c1/ccn([C@@H]2O[C@H](COP(=O)(O)OP(=O)(O)OP(=O)(O)OC[C@H]3O[C@@H](n4ccc(=O)[nH]c4=O)[C@H](O)[C@@H]3O)[C@@H](O)[C@H]2O)c(=O)[nH]1 | 14

Target: T1, P2Y purinoceptor 6 (Homo sapiens, UniProt Q15077)
T1 sequence (Q15077 whole entry): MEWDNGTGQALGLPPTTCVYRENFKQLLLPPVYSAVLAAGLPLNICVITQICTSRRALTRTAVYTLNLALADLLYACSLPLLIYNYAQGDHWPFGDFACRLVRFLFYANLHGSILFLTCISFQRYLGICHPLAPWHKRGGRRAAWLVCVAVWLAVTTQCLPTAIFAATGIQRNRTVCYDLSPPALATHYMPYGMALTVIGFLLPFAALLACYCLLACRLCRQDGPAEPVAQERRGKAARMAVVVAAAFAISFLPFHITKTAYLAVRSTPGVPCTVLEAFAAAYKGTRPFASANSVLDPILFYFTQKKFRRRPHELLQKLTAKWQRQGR
Assay: Agonist activity at human recombinant P2Y6 receptor expressed in human 1321N1 cells assessed as [3H]inositol phosphate production up to 10 uM by scintillation proximity assay
Format: functional, cell-based
Details: not given
Outline: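 Human 1321N1 astrocytoma cells stably expressing the human P2Y2 or P2Y6 receptor, seeded at 20,000 cells/well two days before assay. Inositol lipids labelled for 16 h with 1.0 μCi myo-[3H]inositol in serum-free, inositol-free DMEM. Agonist added in HEPES pH 7.3/HBSS with LiCl, 30 min at 37°C. Stopped with ice-cold 50 mM formic acid; [3H]inositol phosphates counted by scintillation proximity assay. Triplicates.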

SMILES | Activity [%]
CCN(CC)CC.O=c1ccn([C@@H]2O[C@H](COP(=O)(O)OP(=O)(O)OP(=O)(O)O[C@H]3O[C@H](CO)[C@@H](O)[C@H](O)[C@H]3O)[C@@H](O)[C@H]2O)c(=O)[nH]1 | < 50

System: not listed separately
Assay: Stability assessed as half life in aqueous acidic solution at pH 1.2 by HPLC
Format: physicochemical
Details: buffer
Outline: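 Nucleotide (10 μL of 2 mg/mL aqueous stock) mixed with 90 μL of HCl/NaCl buffer pH 1.2 and held at 37°C. Aliquots taken at intervals were diluted tenfold in water or 5 mM TBAP and run on reverse-phase HPLC with a 5 mM TBAP–acetonitrile gradient. Half-life was derived from peak area.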

SMILES | t1/2 [h]
CCN(CC)CC.O=c1ccn([C@@H]2O[C@H](COP(=O)(O)OP(=O)(O)OP(=O)(O)O[C@H]3O[C@H](CO)[C@@H](O)[C@H](O)[C@H]3O)[C@@H](O)[C@H]2O)c(=O)[nH]1 | 5.1
CCN(CC)CC.CO/N=c1/ccn([C@@H]2O[C@H](COP(=O)(O)OP(=O)(O)OP(=O)(O)OC[C@H]3O[C@@H](n4ccc(=O)[nH]c4=O)[C@H](O)[C@@H]3O)[C@@H](O)[C@H]2O)c(=O)[nH]1 | 120
CCN(CC)CC.O=c1ccn([C@@H]2O[C@H](COP(=O)(O)CP(=O)(O)OP(=O)(O)OC[C@H]3O[C@@H](n4ccc(=O)[nH]c4=O)[C@H](O)[C@@H]3O)[C@@H](O)[C@H]2O)c(=O)[nH]1 | 34
CCN(CC)CC.CO/N=c1/ccn([C@@H]2O[C@H](COP(=O)(O)OP(=O)(O)O)[C@@H](O)[C@H]2O)c(=O)[nH]1 | 116

Organism: Homo sapiens
Assay: Selectivity ratio of EC50 for human P2Y4 receptor to EC50 for human P2Y6 receptor
Details: not given

SMILES | Ratio EC50
CCN(CC)CC.CO/N=c1/ccn([C@@H]2O[C@H](COP(=O)(O)OP(=O)(O)OP(=O)(O)OC[C@H]3O[C@@H](n4ccc(=O)[nH]c4=O)[C@H](O)[C@@H]3O)[C@@H](O)[C@H]2O)c(=O)[nH]1 | 66

Target: T1, P2Y purinoceptor 6
Assay: Agonist activity at human recombinant P2Y6 receptor expressed in human 1321N1 cells assessed as [3H]inositol phosphate production by scintillation proximity assay
Format: functional, cell-based
Details: not given
Outline: as §1

SMILES | EC50 [nM]
CO/N=c1\ccn([C@@H]2O[C@H](COP(=O)(O)OP(=O)(O)OP(=O)(O)O)[C@@H](O)[C@H]2O)c(=O)[nH]1 | 80
O=c1ccn([C@@]23C[C@H]2[C@H](COP(=O)(O)OP(=O)(O)OP(=O)(O)O)[C@@H](O)[C@H]3O)c(=O)[nH]1 | 1370
CCN(CC)CC.O=c1ccn([C@@H]2O[C@H](COP(=O)(O)OP(=O)(O)OP(=O)(O)O[C@H]3O[C@H](CO)[C@@H](O)[C@H](O)[C@H]3O)[C@@H](O)[C@H]2O)c(=O)[nH]1 | > 10000
CCN(CC)CC.CO/N=c1/ccn([C@@H]2O[C@H](COP(=O)(O)OP(=O)(O)OP(=O)(O)OC[C@H]3O[C@@H](n4ccc(=O)[nH]c4=O)[C@H](O)[C@@H]3O)[C@@H](O)[C@H]2O)c(=O)[nH]1 | 12
CCN(CC)CC.O=c1ccn([C@@H]2O[C@H](COP(=O)(O)CP(=O)(O)OP(=O)(O)OC[C@H]3O[C@@H](n4ccc(=O)[nH]c4=O)[C@H](O)[C@@H]3O)[C@@H](O)[C@H]2O)c(=O)[nH]1 | 1300
